Active and inactive are the calls of the source. The rule behind the calls is not given here.
Legend:
[1] = molecular target: MAP kinase p38 (Mus musculus) (UniProt P47811+O08911+Q9WUI1+Q9Z1B7); test: Inhibition of LPS-stimulated p38 MAPK phosphorylation in mouse RAW264.7 cells at 5 to 20 uM pretreated for 1 hr followed by LPS stimulation and measured after 4 hrs by Western blot analysis; assay type: cell-based
Procedure, shortened: (§1)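 RAW264.7 cells received compound (5–20 µM) or vehicle with LPS 25 ng/mL for 4 h. Phospho-ERK1/2, SAPK/JNK, p38 and Akt were immunoblotted against a GAPDH loading control. Akt phosphorylation was quantified by band intensity, mean ± SEM, n = 4, versus 0.02% DMSO cells.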

[2] = molecular target: RAC-alpha serine/threonine-protein kinase (Mus musculus) (UniProt P31750); test: Inhibition of LPS-stimulated AKT phosphorylation in mouse RAW264.7 cells at 5 to 20 uM pretreated for 1 hr followed by LPS stimulation and measured after 4 hrs by Western blot analysis; assay type: cell-based; procedure, shortened: as §1
Chain of RAC-alpha serine/threonine-protein kinase (Mus musculus) (P31750 whole entry): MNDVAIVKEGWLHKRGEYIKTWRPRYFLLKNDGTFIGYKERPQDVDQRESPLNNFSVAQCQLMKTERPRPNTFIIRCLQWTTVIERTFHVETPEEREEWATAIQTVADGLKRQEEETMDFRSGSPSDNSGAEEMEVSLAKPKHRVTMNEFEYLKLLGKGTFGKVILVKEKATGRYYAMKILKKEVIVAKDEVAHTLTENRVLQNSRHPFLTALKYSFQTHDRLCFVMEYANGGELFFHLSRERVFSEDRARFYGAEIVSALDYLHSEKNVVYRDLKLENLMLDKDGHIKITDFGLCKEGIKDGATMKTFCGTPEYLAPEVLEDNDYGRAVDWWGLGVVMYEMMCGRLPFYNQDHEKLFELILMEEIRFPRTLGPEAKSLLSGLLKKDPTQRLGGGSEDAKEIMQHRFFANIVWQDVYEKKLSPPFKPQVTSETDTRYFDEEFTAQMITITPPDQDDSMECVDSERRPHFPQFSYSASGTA

Mus musculus [3] = organism: Mus musculus; test: Inhibition of LPS-stimulated NFkappaB activation in mouse RAW blue cells assessed as reduction in SEAP protein expression at 0.1 to 20 uM pretreated for 1 hr followed by LPS stimulation and measured after 24 hrs by reporter gene assay; assay type: cell-based
Procedure, shortened: (§2)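 RAW-Blue NF-κB–SEAP reporter cells were pretreated for 1 h with compound (0.1–20 µM), dexamethasone 1 µM or DMSO vehicle, then given LPS 25 ng/mL for 24 h. SEAP activity in the supernatant was read with LPS-treated 0.02% DMSO cells set as 100%. Mean ± SEM, n = 4.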

RAW264.7 [4] = test: Inhibition of LPS-stimulated SAPK/JNK phosphorylation in mouse RAW264.7 cells at 5 to 20 uM pretreated for 1 hr followed by LPS stimulation and measured after 4 hrs by Western blot analysis; assay type: cell-based; procedure, shortened: as §1
[5] = molecular target: Mitogen-activated protein kinase 1 and 3 (ERK2 and ERK1) (Mus musculus) (UniProt P63085+Q63844); test: Inhibition of LPS-stimulated ERK1/2 phosphorylation in mouse RAW264.7 cells at 5 to 20 uM pretreated for 1 hr followed by LPS stimulation and measured after 4 hrs by Western blot analysis; assay type: cell-based; procedure, shortened: as §1
Chain of Mitogen-activated protein kinase 1 and 3 (ERK2 and ERK1) (Mus musculus) (P63085 whole entry, looked up): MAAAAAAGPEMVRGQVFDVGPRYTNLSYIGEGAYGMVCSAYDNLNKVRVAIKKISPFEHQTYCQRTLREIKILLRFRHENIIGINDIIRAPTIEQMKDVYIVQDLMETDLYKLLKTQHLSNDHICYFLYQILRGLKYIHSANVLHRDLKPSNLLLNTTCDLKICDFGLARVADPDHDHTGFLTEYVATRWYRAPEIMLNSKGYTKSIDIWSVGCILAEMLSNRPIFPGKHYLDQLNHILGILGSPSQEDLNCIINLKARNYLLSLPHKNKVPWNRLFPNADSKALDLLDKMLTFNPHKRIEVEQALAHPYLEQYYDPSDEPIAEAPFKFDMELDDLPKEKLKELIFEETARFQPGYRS
Chain of Mitogen-activated protein kinase 1 and 3 (ERK2 and ERK1) (Mus musculus) (Q63844 whole entry, looked up): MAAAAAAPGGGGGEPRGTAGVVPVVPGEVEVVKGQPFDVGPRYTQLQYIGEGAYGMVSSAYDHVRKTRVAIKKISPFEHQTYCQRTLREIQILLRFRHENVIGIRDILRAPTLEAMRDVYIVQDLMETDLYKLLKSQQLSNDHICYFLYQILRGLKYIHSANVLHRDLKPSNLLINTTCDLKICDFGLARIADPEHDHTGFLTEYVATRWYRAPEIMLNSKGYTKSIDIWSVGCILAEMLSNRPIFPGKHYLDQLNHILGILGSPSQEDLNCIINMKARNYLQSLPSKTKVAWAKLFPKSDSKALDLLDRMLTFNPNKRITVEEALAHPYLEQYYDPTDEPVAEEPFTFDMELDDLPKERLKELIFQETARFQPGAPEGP

RAW264.7 [6] = test: Anti-inflammatory activity in mouse RAW264.7 cells assessed as inhibition of LPS-induced TNFalpha production at 20 uM pretreated for 1 hr followed by LPS stimulation and measured after 18 hrs by ELISA relative to control; assay type: functional; design: scale not given: the % may be the effect or the level left
Procedure, shortened: (§3)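 DMSO stocks (100 mM) were tested at 0.1, 1, 5 and 20 µM on LPS-stimulated RAW264.7 cells, with dexamethasone 1 µM as positive control. Secreted TNF-α or IL-6 was normalized to the percentage of viable LPS-stimulated cells at each concentration. Mean of three separate experiments, each in triplicate.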

RAW264.7 [7] = test: Anti-inflammatory activity in mouse RAW264.7 cells assessed as inhibition of LPS-induced IL-6 production at 0.1 uM pretreated for 1 hr followed by LPS stimulation and measured after 18 hrs by ELISA relative to control; assay type: functional; design: scale not given: the % may be the effect or the level left; procedure, shortened: as §3
[8] = molecular target: Transcription factor p65 (Mus musculus) (UniProt Q04207); test: Inhibition of LPS-stimulated NFkappaB activation in mouse RAW264.7 cells assessed as blockade of p65 NFkappaB nuclear translocation at 20 uM pretreated for 1 hr followed by LPS stimulation and measured after 4 hrs by Western blot analysis; assay type: cell-based
Chain of Transcription factor p65 (Mus musculus) (Q04207 whole entry): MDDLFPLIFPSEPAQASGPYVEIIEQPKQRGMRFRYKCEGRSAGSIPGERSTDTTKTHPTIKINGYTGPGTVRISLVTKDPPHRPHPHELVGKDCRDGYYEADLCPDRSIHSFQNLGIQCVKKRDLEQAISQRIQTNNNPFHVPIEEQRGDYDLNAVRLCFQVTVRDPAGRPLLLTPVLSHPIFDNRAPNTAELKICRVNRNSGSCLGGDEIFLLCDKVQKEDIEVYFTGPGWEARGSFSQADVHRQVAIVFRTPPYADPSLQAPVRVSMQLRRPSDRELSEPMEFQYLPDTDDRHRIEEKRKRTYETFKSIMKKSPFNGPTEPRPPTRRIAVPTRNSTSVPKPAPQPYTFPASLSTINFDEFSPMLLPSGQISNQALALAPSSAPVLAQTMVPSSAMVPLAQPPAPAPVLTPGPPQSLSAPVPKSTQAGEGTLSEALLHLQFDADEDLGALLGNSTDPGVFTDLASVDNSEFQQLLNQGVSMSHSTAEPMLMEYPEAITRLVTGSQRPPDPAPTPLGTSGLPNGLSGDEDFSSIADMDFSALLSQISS
Procedure, shortened: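 After compound at 20 µM or vehicle with LPS 25 ng/mL for 4 h, cytoplasmic and nuclear fractions were blotted for p65. TBP (nuclear) and GAPDH (cytoplasmic) served as loading controls. Nuclear p65 was quantified by band intensity, mean ± SEM, n = 4.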

RAW264.7 [9] = test: Anti-inflammatory activity in mouse RAW264.7 cells assessed as inhibition of LPS-induced IL-6 production at 20 uM pretreated for 1 hr followed by LPS stimulation and measured after 18 hrs by ELISA relative to control; assay type: functional; design: scale not given: the % may be the effect or the level left; procedure, shortened: as §3
RAW264.7 [10] = test: Anti-inflammatory activity in mouse RAW264.7 cells assessed as inhibition of LPS-induced IL-6 mRNA expression pretreated for 1 hr followed by LPS stimulation and measured after 4 hrs by RT-PCR analysis; assay type: functional, cell-based
Procedure, shortened: (§4)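 RAW264.7 cells were exposed to compound (1, 5, 20 µM), dexamethasone 1 µM or 0.02% DMSO vehicle, then stimulated with LPS 25 ng/mL for 4 h. Total RNA was isolated and analysed by real-time PCR. mRNA was normalized to β-actin and expressed relative to unstimulated control cells. Mean ± SEM, n = 4.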

[11] = Cytotoxicity against mouse RAW264.7 cells assessed as cell viability at 1 uM incubated for 18 hrs by celltiter-glo luminescent assay relative to control; assay type: cell-based; conditions: read-out: Activity
Procedure, shortened: (§5)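 Non-stimulated RAW264.7 cells were exposed to 0.1, 1, 5 and 20 µM compound from 100 mM DMSO stocks. Percent viability is the mean of three separate experiments with triplicate samples.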

[12] = Cytotoxicity against mouse RAW264.7 cells assessed as cell viability at 0.1 uM incubated for 18 hrs by celltiter-glo luminescent assay relative to control; assay type: cell-based; conditions: read-out: Activity; procedure, shortened: as §5
RAW264.7 [13] = test: Anti-inflammatory activity in mouse RAW264.7 cells assessed as inhibition of LPS-induced iNOS mRNA expression pretreated for 1 hr followed by LPS stimulation and measured after 4 hrs by RT-PCR analysis; assay type: functional, cell-based; procedure, shortened: as §4
[14] = Cytotoxicity against mouse RAW264.7 cells assessed as cell viability at 5 uM incubated for 18 hrs by celltiter-glo luminescent assay relative to control; assay type: cell-based; conditions: read-out: Activity; procedure, shortened: as §5
RAW264.7 [15] = test: Anti-inflammatory activity in mouse RAW264.7 cells assessed as inhibition of LPS-induced TNF-alpha mRNA expression pretreated for 1 hr followed by LPS stimulation and measured after 4 hrs by RT-PCR analysis; assay type: functional, cell-based; procedure, shortened: as §4
[16] = molecular target: Transcription factor p65 (Mus musculus) (UniProt Q04207); test: Effect on total p65 NFkappaB subunit protein level in mouse RAW264.7 cells at 5 to 20 uM pretreated for 1 hr followed by LPS stimulation and measured after 4 hrs by Western blot analysis; assay type: cell-based
Procedure, shortened: (§6)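 Whole-cell lysates from RAW264.7 cells given compound (5–20 µM) or vehicle and LPS 25 ng/mL for 4 h. Phosphorylated and total p65 were immunoblotted and bands quantified densitometrically. Mean ± SEM, n = 4, compared with 0.02% DMSO cells.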

RAW264.7 [17] = test: Anti-inflammatory activity in mouse RAW264.7 cells assessed as inhibition of LPS-induced TNFalpha production at 0.1 uM pretreated for 1 hr followed by LPS stimulation and measured after 18 hrs by ELISA relative to control; assay type: functional; design: scale not given: the % may be the effect or the level left; procedure, shortened: as §3
RAW264.7 [18] = test: Anti-inflammatory activity in mouse RAW264.7 cells assessed as inhibition of LPS-induced TNFalpha production at 1 uM pretreated for 1 hr followed by LPS stimulation and measured after 18 hrs by ELISA relative to control; assay type: functional; design: scale not given: the % may be the effect or the level left; procedure, shortened: as §3
[19] = Cytotoxicity against mouse RAW264.7 cells assessed as cell viability at 20 uM incubated for 18 hrs by celltiter-glo luminescent assay relative to control; assay type: cell-based; conditions: read-out: Activity; procedure, shortened: as §5
[20] = molecular target: Transcription factor p65 (Mus musculus) (UniProt Q04207); test: Effect on p65 subunit NFkappaB phosphorylation in mouse RAW264.7 cells at 5 to 20 uM pretreated for 1 hr followed by LPS stimulation and measured after 4 hrs by Western blot analysis; assay type: cell-based; procedure, shortened: as §6
RAW264.7 [21] = test: Anti-inflammatory activity in mouse RAW264.7 cells assessed as inhibition of LPS-induced MCP-1 mRNA expression pretreated for 1 hr followed by LPS stimulation and measured after 4 hrs by RT-PCR analysis; assay type: functional, cell-based; procedure, shortened: as §4
Mus musculus [22] = organism: Mus musculus; test: Inhibition of LPS-stimulated NFkappaB activation in mouse RAW blue cells assessed as reduction in SEAP protein expression pretreated for 1 hr followed by LPS stimulation and measured after 24 hrs by reporter gene assay; assay type: cell-based; procedure, shortened: as §2
RAW264.7 [23] = test: Anti-inflammatory activity in mouse RAW264.7 cells assessed as inhibition of LPS-induced TNFalpha production at 5 uM pretreated for 1 hr followed by LPS stimulation and measured after 18 hrs by ELISA relative to control; assay type: functional; design: scale not given: the % may be the effect or the level left; procedure, shortened: as §3
RAW264.7 [24] = test: Anti-inflammatory activity in mouse RAW264.7 cells assessed as inhibition of LPS-induced IL-1beta mRNA expression pretreated for 1 hr followed by LPS stimulation and measured after 4 hrs by RT-PCR analysis; assay type: functional, cell-based; procedure, shortened: as §4
RAW264.7 [25] = test: Anti-inflammatory activity against mouse RAW264.7 cells assessed as inhibition of LPS-stimulated NO production pretreated for 1 hr followed by LPS stimulation and measured after 24 hrs by Griess reagent based assay; assay type: functional, cell-based
RAW264.7 [26] = test: Anti-inflammatory activity in mouse RAW264.7 cells assessed as inhibition of LPS-induced IL-6 production at 1 uM pretreated for 1 hr followed by LPS stimulation and measured after 18 hrs by ELISA relative to control; assay type: functional; design: scale not given: the % may be the effect or the level left; procedure, shortened: as §3
RAW264.7 [27] = test: Anti-inflammatory activity in mouse RAW264.7 cells assessed as inhibition of LPS-induced IL-6 production at 5 uM pretreated for 1 hr followed by LPS stimulation and measured after 18 hrs by ELISA relative to control; assay type: functional; design: scale not given: the % may be the effect or the level left; procedure, shortened: as §3
[28] = molecular target: RAC-alpha serine/threonine-protein kinase (Mus musculus) (UniProt P31750); test: Inhibition of LPS-stimulated AKT phosphorylation in mouse RAW264.7 cells pretreated for 1 hr followed by LPS stimulation and measured after 4 hrs by Western blot analysis; assay type: cell-based; procedure, shortened: as §1

C=C1CC[C@@H]2[C@](C)(CO)[C@H](O)CC[C@@]2(C)[C@@H]1C/C=C1/C(=O)OC[C@H]1O
inhibition [1]: Active
inhibition [2]: Active
inhibition (Mus musculus [3]): inactive
inhibition (RAW264.7 [4]): Active
inhibition [5]: Active

C=C1CC[C@H]2C(C)(C)CCC[C@]2(C)[C@H]1C/C=C1/C(=O)OC[C@H]1O
inhibition [1]: inactive
Activity (RAW264.7 [6]): 1.7%
Activity (RAW264.7 [7]): 99.2%
inhibition [8]: Active
Activity (RAW264.7 [9]): 10.8%
inhibition (RAW264.7 [10]): Dose-dependent effect
viability at 18 h, 1 µM [11]: 95.6%
viability at 18 h, 0.1 µM [12]: 103%
inhibition (RAW264.7 [13]): Dose-dependent effect
viability at 18 h, 5 µM [14]: 82.7%
inhibition (RAW264.7 [15]): Dose-dependent effect
inhibition (RAW264.7 [4]): inactive
Activity [16]: inactive
inhibition [5]: inactive
Activity (RAW264.7 [17]): 99.3%
Activity (RAW264.7 [18]): 63.4%
viability at 18 h, 20 µM [19]: 53.7%
Activity [20]: inactive
inhibition (RAW264.7 [21]): Dose-dependent effect
inhibition (Mus musculus [22]): Dose-dependent effect
Activity (RAW264.7 [23]): 19.2%
inhibition (RAW264.7 [24]): Dose-dependent effect
IC50 (RAW264.7 [25]): 3.91 µM
inhibition (RAW264.7 [25]): Dose-dependent effect
Activity (RAW264.7 [26]): 68.1%
Activity (RAW264.7 [27]): 40%
inhibition [28]: Dose-dependent effect

Source: ChEMBL document CHEMBL4393681, “The identification of naturally occurring labdane diterpenoid calcaratarin D as a potential anti-inflammatory agent” (Eur J Med Chem, 2019)
